Rows were chosen to be rich in hits. Some 1.6% of all compounds tested hit in one or more screens of this group.
TDP2 inh – TDP2 (human) inhibition, absorbance primary screen | O95551 | recombinant TDP2, T5PNP hydrolysis, p-nitrophenol absorbance 415 nm | inhibition, % at 12.8 µM | actives 0.34% (n = 370,000) | AID 720702;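 active = inhibition above the mean of all tested compounds plus 3 SD, set per campaign, cut at about 25% in these data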
Target sequence (O95551 whole entry, looked up): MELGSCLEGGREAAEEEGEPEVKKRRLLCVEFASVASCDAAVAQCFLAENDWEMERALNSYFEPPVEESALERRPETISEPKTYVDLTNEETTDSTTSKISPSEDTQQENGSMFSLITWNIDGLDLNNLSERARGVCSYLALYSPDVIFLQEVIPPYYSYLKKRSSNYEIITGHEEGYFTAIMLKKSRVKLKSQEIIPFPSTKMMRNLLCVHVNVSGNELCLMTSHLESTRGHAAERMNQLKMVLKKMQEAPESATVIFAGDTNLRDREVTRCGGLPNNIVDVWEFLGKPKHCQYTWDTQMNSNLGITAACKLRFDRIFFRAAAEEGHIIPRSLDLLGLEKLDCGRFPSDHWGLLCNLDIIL
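Test system: Human TDP2 enzyme | Reagent: 5 mM T5PNP | Compound dosing: 12.8 µM single point, 1% DMSO | Incubation: Enzyme reaction with compound for 2 h at 37 °C | Technique: p-Nitrophenol epi absorbance | Read-out: % inhibition relative to enzyme-containing and enzyme-free wells | Benchmarks: High control without enzyme, low control DMSO plus TDP2 | Replicates: Singlicate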
GSTO1 counter – blocks human GSTO1 in RBBP9 counter-screen. P78417. recombinant GSTO1, activity-based probe fluorescence polarization. inhibition, % at 5.96 µM. actives 1.1% (n = 300,000). AID 1974;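 active = inhibition above the campaign mean inhibition plus 3 SD, cut at about 35% in these data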
Target sequence (P78417 whole entry, looked up): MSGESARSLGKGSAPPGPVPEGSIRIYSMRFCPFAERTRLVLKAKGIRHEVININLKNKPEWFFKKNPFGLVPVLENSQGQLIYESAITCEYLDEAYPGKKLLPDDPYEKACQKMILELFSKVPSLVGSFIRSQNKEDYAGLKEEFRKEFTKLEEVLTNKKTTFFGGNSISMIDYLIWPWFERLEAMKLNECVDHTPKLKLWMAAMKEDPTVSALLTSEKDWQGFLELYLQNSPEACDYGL
PAD4 inh – inhibitors of human PAD4 | Q9UM07 | recombinant PAD4, RCA probe fluorescence polarization | inhibition, % at 6.36 µM | actives 0.41% (n = 330,000);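 active = percent inhibition above a cutoff equal to the mean of all tested compounds plus 3 SD, cut at about 15% in these data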
UBC9 SUMO inh – inhibitors of human SUMOylation (UBC9); HTRF SUMOylation assay, SAE1/SAE2 + UBC9, in vitro; inhibition, % at 35 µM; P63279; actives 0.36% (n = 290,000); in the data active = inhibition above about 50%, passing the limit was not always enough; inconclusive = no clear call, values can overlap the other calls
Apaf-1 inh – inhibitors of human Apaf-1 apoptosome. O14727. reconstituted apoptosome caspase-3 activity, DEVD-Rh110 fluorescence. inhibition, % at 20 µM. actives 0.71% (n = 330,000); active = inhibition of at least 40% at 20 µM
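Material: reconstituted apoptosome with Apaf-1, cytochrome c, caspase-9, procaspase-3, dATP / Buffer or medium: pH 7.5 Hepes buffer with CHAPS, BSA, DTT / Also added: cytochrome c with DEVD-Rh110 / Schedule: compound with Apaf-1, dATP, procaspase-3 30 min, then 50 min reaction, room temperature / Technique: rhodamine 110 fluorescence at Ex 480/Em 540 nm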
JMJD2C inh – inhibitors of human GASC-1 (JMJD2C) demethylase. GST-JMJD2C(1-420) H3K9me3 demethylation, DELFIA europium. inhibition, % at 2.35 µM. actives 0.069% (n = 330,000);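 active = more than half of a compound's replicate wells show inhibition beyond 50%, single wells judged on their own value; inconclusive = some, but no more than half, of replicates pass 50% inhibition; inactive = no replicate passes 50% inhibition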;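 also: signal counts dimethyl H3K9 product captured on neutravidin plate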
GSTO1 confirm – GSTO1 (human) inhibition, confirmation; shares compounds with GSTO1 counter; actives 54% (n = 2,400); recombinant GSTO1, probe fluorescence polarization; inhibition, % at 5.96 µM;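 active = inhibition above the primary screen's cutoff, its mean inhibition plus 3 SD, cut at about 35% in these data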;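 also: loss of polarization as inhibitors block binding of rhodamine sulfonate ester activity probe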
GSTO1 ABPP inh – inhibitors of recombinant human GSTO1 | shares compounds with GSTO1 counter | gel ABPP SE-Rh probe fluorescence | inhibition, % at 1 µM | actives 30% (n = 130);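 active = inhibition of the enzyme GSTO1 above about 75%, limit read from the data; inactive = inhibition below that limit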
A number is an active result; – = inactive; ? = inconclusive; · = no result given.

SMILES	TDP2 inh	GSTO1 counter	PAD4 inh	UBC9 SUMO inh	Apaf-1 inh	JMJD2C inh	GSTO1 confirm	others
Cc1ccc(-c2nc3ccc([N+](=O)[O-])cc3[nH]2)cc1	–	–	–	–	–	–	·
Cc1nc2ccccc2c(=O)n1/N=C/c1c(O)ccc2ccccc12	–	63	–	–	–	–	–
O=C(NC1CCCCC1)Oc1cc2oc(=O)sc2cc1Br	–	51	–	–	–	–	–
COC(=O)/C(C(C)=O)=C(\C=C\N(C)C)N(C)C	–	–	–	–	–	–	·
COCCNC(=O)C(=O)N/N=C(\C)CC(=O)Nc1ccc(Cl)cc1Cl	–	71	–	–	–	–	–
c1coc(-c2nc3ccccc3nc2-c2ccco2)c1	28	62	–	–	–	–	61
Oc1ccc(/C=N/N=C(c2ccccc2)c2ccccc2)c(O)c1O	–	54	–	–	·	–	–
COc1cccc(N=Nc2c(=O)[nH]n3c(C)cc(C)nc23)c1	–	38	–	–	–	–	–
O=C1C(=O)c2ccccc2C(O)=C1CCCCl	·	68	–	–	83	–	73
Cc1c(C(=O)N2CCCCC2)c(S(=O)(=O)N2CCN(c3ccc(F)cc3)CC2)c(C)n1C	–	–	–	–	–	–	·
C(=N/N1CCN(c2ccccc2)CC1)/c1ccco1	–	·	·	·	·	·	·
CCCCCCCCNC(=O)C1CSCCS(=O)(=O)N1Cc1ccccc1 (stereo not drawn)	–	·	·	·	·	·	·
Cn1nc(C(=O)NCC2CCCO2)c2ccccc2c1=O (stereo not drawn)	–	75	–	–	–	–	–
N#Cc1c(SCC(=O)Nc2nncs2)sc2c(O)cc(=O)[nH]c12	–	51	–	–	–	–	63
COc1ccc(OC)c2sc(N3CCN(C(=O)c4ccc([N+](=O)[O-])s4)CC3)nc12	–	54	–	·	–	–	–
CCCCCCC/C=C(\C)[C@@H](O)[C@@H](C)C(=O)N1CCC[C@@H]1C(=O)O	–	·	·	·	·	·	·
CC(C)CSc1ncccc1-c1nc2ccccc2[nH]1	–	·	·	·	·	·	·
COc1ccc(C2C=C(c3ccc(F)cc3)NC(=S)N2)cc1OC (stereo not drawn)	–	–	–	–	–	–	·
CCCCCCCN(C(=O)CCl)c1cccc(C)c1	–	97	–	–	–	–	96	GSTO1 ABPP inh=–
COC(=O)CCCC1=CC2=C(c3ccccc3)C(=O)C(C)(OC(=O)C3CCCC3)C(=O)C2=CN1CCCCO (stereo not drawn)	–	45	–	–	–	–	–
CCN(C(=O)Cn1cc(C(=O)C(=O)N2CCOCC2)c2ccccc21)c1ccccc1	–	67	–	–	–	–	–
O=C1CCC/C(=N/Nc2ccc(Cl)cc2)C1	–	40	–	–	–	–	–
CCN(CC)C(=O)CC[C@H]1CC[C@]2(CCCN(Cc3cccnc3)C2)O1	–	·	·	·	·	·	·
O=C(Nc1ccc(Nc2ccccc2)cc1)c1ccc(Cl)cc1	–	–	–	·	–	–	·
Cc1cc[n+](-c2nc3ccccc3nc2C(=C=[N-])C#N)cc1	–	47	–	–	–	–	–
SMILES	TDP2 inh	GSTO1 counter	PAD4 inh	UBC9 SUMO inh	Apaf-1 inh	JMJD2C inh	GSTO1 confirm	others
N#CC(=C=[N-])c1nc2ccccc2nc1-[n+]1ccccc1	–	64	–	–	–	–	37
CN(C)c1ccc(C=c2c3ccccc3n3c2cc(-c2ccc(Cl)cc2)[n+]3C)cc1	–	·	·	·	·	·	·
N#CCCN(C(=O)CSc1ncccn1)c1ccc2c(c1)OCCO2	–	·	–	·	–	–	·
COc1ccc(-c2noc3c2-c2nc(-c4ccccc4C)sc2CC3)cc1	–	–	–	·	–	–	·
CC1=C(C)/C(=N/OC(=O)c2cccc([N+](=O)[O-])c2)C=CC1=O	·	47	–	–	–	–	–
COC(=O)C1CN(Cc2cn(Cc3ccc(Cl)cc3)nn2)CCS(=O)(=O)N1Cc1ccccc1 (stereo not drawn)	–	·	·	·	·	·	·
CCC(CO)Oc1cc(NCc2ccccc2)c2ncn(C(C)C)c2c1 (stereo not drawn)	–	·	–	·	–	–	·
COC(=O)CCC(=O)OC1(C)C(=O)C=C2C=C(C3CC3)N(Cc3ccc(OC)cc3)C=C2C1=O (stereo not drawn)	–	–	–	–	–	–	·
COc1ccc(C2=C(Nc3ccc(C)cc3)c3ccccc3C2=O)cc1	–	–	–	–	–	–	·
O=C(N=Nc1c(O)[nH]c2ccc([N+](=O)[O-])cc12)c1ccccc1Cl	–	45	–	·	–	–	–
COc1ccc(/C=C2\SC(=O)NC2=S)cc1OC	–	62	–	–	–	–	72
CSc1ccccc1NC(=O)COC(=O)c1ccccc1Cc1ccccc1	–	69	–	–	–	–	–
Cn1c(=O)c2ccccc2n2c(CCl)nnc12	–	80	–	–	–	–	86	GSTO1 ABPP inh=–
O=C(CSc1nc2sc3c(c2c(=O)n1-c1ccc(Cl)cc1)CCC3)Nc1ccc(C(=O)O)cc1	–	·	·	·	·	·	·
Cc1ccc(S(=O)(=O)N2CCN(CC(=O)N/N=C\c3ccc(O)c(O)c3)CC2)cc1	–	46	–	–	–	–	–
Cc1ccc2cc(CN(Cc3cccs3)C(=O)c3ccco3)c3nnnn3c2c1C	·	–	–	–	–	–	·
O=C1CCCC2=C1Sc1ccc(Cl)cc1N2	–	–	–	–	–	–	·
O=C(CSc1nnc(-c2c[nH]c3ccccc23)n1C1CC1)NC1CCS(=O)(=O)C1 (stereo not drawn)	–	·	·	·	·	·	·
CC(C)C(=O)Nc1ccc(C(=O)NNC(=S)NC(=O)c2ccco2)cc1	–	45	–	–	–	–	–
O=C(O)CC(CCc1ccccc1)OC1OC(CO)C(O)C(O)C1O (stereo not drawn)	–	53	–	–	–	·	–
CCn1c(=N)n(CC(=O)c2cccc([N+](=O)[O-])c2)c2ccccc21	–	–	–	–	–	–	·
Cc1ccc(C(=O)N2CCCC(C(F)(F)F)C2)cc1S(=O)(=O)N1CCCCC1 (stereo not drawn)	–	–	–	·	–	–	·
Cc1ccc(C(=O)NCCN2C3=NC[C@H](C(C)C)N3C[C@H]2Cc2ccc(O)cc2)cc1Br	–	–	–	–	–	–	·
CC(=O)NN1C(=O)/C(=C/c2ccc(Br)o2)SC1=S	–	64	–	–	–	–	78
O=C(/C(=N/N=C/c1ccc(O)c(O)c1O)c1ccccc1)c1ccccc1	–	50	–	–	–	–	–
O=C(O)CCc1ccc(-c2ccccc2)n1-c1cccc(C(=O)O)c1	–	–	–	–	–	–	·
